Compounds with a hit are over-represented: about 4% of the library has one in this group of screens.
CHO parental Ca: counter-screen: ATP calcium response change in parental CHO cells | parental CHO-K1, ATP-induced calcium, Fluo-8 fluorescence | inhibition, % at 5.6 µM | actives 0.63% (n = 330,000) | AID 463079;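 active means inhibition above that plate's mean sample inhibition plus 3 SD, cut at about 26% in these data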
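test system = CHO parental line | reagent = ATP stimulus | measured by = intracellular calcium via Fluo-8 no-wash fluorescent dye | control set = ATP and no-ATP DMSO wells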
OX1R antag-1: blocks the human orexin 1 receptor; CHO/OX1R cells, Fluo-8 calcium fluorescence, orexin A; O43613; AID 434989; inhibition, % at 5 µM; actives 0.43% (n = 330,000);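 active means inhibition above its plate's threshold, mean inhibition of all tested compounds on the plate plus 3 SD, cut at about 37% in these data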
Target sequence (O43613 whole entry, looked up): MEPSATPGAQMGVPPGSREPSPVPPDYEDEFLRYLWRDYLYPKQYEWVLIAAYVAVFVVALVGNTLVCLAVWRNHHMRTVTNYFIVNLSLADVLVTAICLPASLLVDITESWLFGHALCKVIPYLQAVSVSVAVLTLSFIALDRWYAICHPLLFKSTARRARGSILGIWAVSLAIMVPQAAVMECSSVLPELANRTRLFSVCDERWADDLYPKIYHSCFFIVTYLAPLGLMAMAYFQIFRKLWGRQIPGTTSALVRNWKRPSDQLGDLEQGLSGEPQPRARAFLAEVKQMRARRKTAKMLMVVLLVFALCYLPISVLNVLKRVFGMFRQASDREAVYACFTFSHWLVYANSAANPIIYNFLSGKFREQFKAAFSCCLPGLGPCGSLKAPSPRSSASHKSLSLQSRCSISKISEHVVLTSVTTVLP
OX1R antag-2: antagonists of human orexin 1 receptor (OX1R); OX1R-expressing cells, FRET antagonist read-out; O43613; actives 1.8% (n = 330,000); inhibition, % at 6.6 µM; in the data active means inhibition mostly above about 38%, no sharp cut-off; inactive means mostly below about 40%
NTR1 ag: activates human neurotensin receptor 1 | P30989 | NTR1-U2OS beta-arrestin-GFP spot imaging, agonist mode | activation, % at 20 µM | actives 0.17% (n = 330,000);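 active means activation at or above 40% of the spot to cytoplasm intensity ratio, with at least 20 cells analyzed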
TAAR1 antagonist: antagonists of human TAAR1; inhibition, % at 3 µM; actives 1.5% (n = 360,000); CHO RD-HGA16 TAAR1, Fluo-8 calcium fluorescence, antagonist; Q96RJ0;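 active means inhibition above a per-plate cutoff, the mean inhibition of test compounds on that plate plus 3 SD, cut at about 49% in these data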
Target sequence (Q96RJ0 whole entry, looked up): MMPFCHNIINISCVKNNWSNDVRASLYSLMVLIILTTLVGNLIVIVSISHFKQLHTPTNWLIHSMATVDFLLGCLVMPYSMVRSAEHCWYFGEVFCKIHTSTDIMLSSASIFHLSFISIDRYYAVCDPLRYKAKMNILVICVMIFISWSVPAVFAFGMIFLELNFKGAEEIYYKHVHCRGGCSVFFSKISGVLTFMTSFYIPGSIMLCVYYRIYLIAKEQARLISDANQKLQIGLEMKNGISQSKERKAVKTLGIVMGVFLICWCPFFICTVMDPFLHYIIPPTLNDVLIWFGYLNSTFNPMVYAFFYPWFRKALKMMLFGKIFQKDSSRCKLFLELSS
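Test system: RD-HGA16 CHO cells with stable hTAAR1 and Gα16 / Probe or stimulus: EC80 β-phenethylamine stimulus / Times: seeding 17-24 h prior, 75-min 37 °C, 30-min RT dye loading / Detection: Fluo-8 calcium-sensitive fluorescence / Read-out basis: % inhibition scaled between DMSO and EC80 PEA controls / Repeats: singlicate, one well per test compound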
TAAR1 agonist: human TAAR1 agonism; Q96RJ0; CHO RD-HGA16 TAAR1, Fluo-8 calcium fluorescence; vehicle wells 0%, saturating PEA agonist 100%; activation, % at 3 µM; actives 0.99% (n = 360,000);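 active means activation above the mean activation of all test compounds in the run plus 3 SD, cut at about 38% in these data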
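Test system: RD-HGA16 (CHO) cells co-expressing Gα16 and hTAAR1; dosing: one-point dosing at 3 µM (nominal); timing: 17-24 h seeding, 75 min 37 °C dye, 30 min RT; signal: kinetic Fluo-8 calcium fluorescence; read-out basis: % activation relative to PEA EC100 response; controls: DMSO and PEA EC100; replicates: n 1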
OX1R Ca confirm: OX1R (human) antagonism, confirmed | shares compounds with OX1R antag-1 | CHO/OX1R cells, orexin A calcium Fluo-8 fluorescence | inhibition, % at 5 µM | actives 38% (n = 1,100); in the data active means inhibition above about 29%
CHO Ca triplic: counter-screen: parental CHO calcium response change, triplicate; actives 9.3% (n = 1,100); parental CHO-K1, ATP-induced calcium, Fluo-8 fluorescence; shares compounds with OX1R antag-1; AID 492965; inhibition, % at 5.6 µM;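 active means inhibition above a per-plate limit, the mean inhibition of that plate's test compounds plus 3 SD, cut at about 25% in these data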
Each line names hits and unclear results; the compound was inactive in the other large screens (follow-up assays come after a bar, where shown).

COc1ccc(CN([C@H](CO)CC(C)C)S(=O)(=O)N(Cc2ccccc2)[C@H](CO)CC(C)C)cc1	OX1R antag-1 67 | OX1R Ca confirm inactive | CHO Ca triplic inactive
Nc1[nH]c(C(=O)c2ccc(Br)cc2)c(-c2ccncc2)c1C(=O)c1ccccc1	none (no result: CHO parental Ca, OX1R antag-1, OX1R antag-2, NTR1 ag)
COc1ccc(S(=O)(=O)N2CCCC2=O)cc1N(C)S(C)(=O)=O	none (no result: CHO parental Ca, OX1R antag-1, OX1R antag-2)
N#Cc1ccccc1OCC(=O)NCC(c1ccc(F)cc1)N1CCOCC1 (stereo not drawn)	none
Cc1[nH]c(=O)[nH]c(=O)c1S(=O)(=O)N1CCCC(C(=O)NCCc2ccc(Cl)cc2)C1 (stereo not drawn)	none (no result: TAAR1 antagonist, TAAR1 agonist) | OX1R Ca confirm inactive | CHO Ca triplic inactive
C[C@H]1CNC(=O)c2c(C(=O)NC3CCN(C(=O)OC(C)(C)C)CC3)ncn21	none (no result: CHO parental Ca, OX1R antag-1, OX1R antag-2, NTR1 ag)
O=C(NNC(=O)c1ccccc1Cl)c1ccccc1Cl	none
C[C@H](O)[C@@H]1C(=O)N2CCc3c([nH]c4c(-c5ccccc5)cccc34)[C@@H]2C[C@@H]1N(C)CC1CCCCC1	none (no result: CHO parental Ca, OX1R antag-1, OX1R antag-2, NTR1 ag)
Cc1cc(NS(=O)(=O)c2ccc(NC(=O)CN3C(=O)NC(C)(c4ccccc4)C3=O)cc2)nc(C)n1 (stereo not drawn)	none | OX1R Ca confirm inactive | CHO Ca triplic inactive
COCCN1CC(CNC(=O)c2cc(COc3ccc(C)c(C)c3)on2)CC1=O (stereo not drawn)	none
CCN(CC)S(=O)(=O)c1cccc(C(=O)/C=C2/N(C)c3ccccc3C2(C)C)c1	TAAR1 antagonist 59 | OX1R Ca confirm inactive | CHO Ca triplic inactive
O=C(CN1CCC(c2nc3ccccc3s2)CC1)NCc1cccs1	OX1R antag-1 52 | OX1R Ca confirm inactive | CHO Ca triplic inactive
Cc1ccc(S(=O)(=O)N2CCC(C(=O)NNC(=O)C3CC3)CC2)cc1Cl	none
CC(=O)NC(NC(=S)Nc1ccc(N=Nc2ccccc2)cc1)C(Cl)(Cl)Cl (stereo not drawn)	none | OX1R Ca confirm 41 | CHO Ca triplic inactive
COc1ccc(CC(=O)Oc2ccc(F)cc2)cc1	none
COC(=O)C1=C(C)N(Cc2ccccc2C(F)(F)F)C(=NCC2CC2)NC1CCc1ccccc1 (stereo not drawn)	none (no result: CHO parental Ca, OX1R antag-1, OX1R antag-2, NTR1 ag)
Cc1cccc(OCC(=O)Nc2ccncc2)c1C	none | OX1R Ca confirm inactive | CHO Ca triplic 51
Cc1cc(NC(=O)CN(C)CC(=O)Nc2ccc(Cl)c(C(F)(F)F)c2)no1	OX1R antag-1 40, TAAR1 agonist 41 | OX1R Ca confirm inactive | CHO Ca triplic inactive
COCCOc1ccc(C(F)(F)F)cc1NC(=O)COC(=O)c1cc([N+](=O)[O-])ccc1N1CCOCC1	none
O=C(Nc1nc2ccccc2s1)c1ccccc1	none
CCOc1cc(S(=O)(=O)Nc2ccccc2CC)ccc1Cl	OX1R antag-1 56 | OX1R Ca confirm inactive | CHO Ca triplic inactive
Cc1c(Cl)cccc1NC(=S)N1CCOCC1	none
CN(CCc1ccccc1)C1CCCN(S(=O)(=O)N(C)C)C1 (stereo not drawn)	none
Cc1ccc(Cn2nc3c4cc(F)ccc4n(Cc4ccc(F)cc4)cc-3c2=O)cc1	none (no result: CHO parental Ca, OX1R antag-1, OX1R antag-2)
CC1CCCN(C(=O)c2ccc3ncsc3c2)C1 (stereo not drawn)	none (no result: CHO parental Ca, OX1R antag-1, OX1R antag-2)
Cc1nn(C(C)C(=O)NC2CCC(C)CC2)c(=O)c2nn(-c3ccccc3)c(C)c12 (stereo not drawn)	none
CCC[C@@H]1Cc2ccccc2N1C(C)=O	none
CCCCn1nc(C(=O)Nc2ccccc2N2CCCC2)c2ccccc2c1=O	none
O=S(=O)(NCc1ccccc1)c1ccc(S(=O)(=O)N(Cc2ccccn2)C2CCCC2)cc1	OX1R antag-1 50 | OX1R Ca confirm inactive | CHO Ca triplic inactive
Cc1ccc(NC(=O)Cn2nc(C(=O)O)c3ccccc3c2=O)cc1S(=O)(=O)N1CCCCC1	OX1R antag-1 41 | OX1R Ca confirm inactive | CHO Ca triplic inactive
O=C1c2c(-c3ccc(Br)cc3)noc2CCN1Cc1cn(Cc2ccccc2)nn1	none (no result: CHO parental Ca, OX1R antag-1, OX1R antag-2, NTR1 ag)
O=C(C[C@H]1C/C=C\C[C@@H](Cc2ccc(F)cc2)C(=O)O[C@H](c2ccccc2)CNC1=O)NCCO	none
CCCCn1c(CNC(=O)c2cccs2)nc2ccccc21	none
COC(=O)[C@@H](CC(C)C)NS(=O)(=O)N(Cc1ccccc1)[C@@H](CC(C)C)C(=O)OC	TAAR1 antagonist 50 | OX1R Ca confirm inactive | CHO Ca triplic inactive
CCc1nccn1S(=O)(=O)c1ccc2ccc(C)cc2c1	OX1R antag-1 56 | OX1R Ca confirm inactive | CHO Ca triplic inactive
CCOC(=O)c1cc(-c2ccccc2)n(CCC(=O)O)c1C	none
CCOC(=O)c1ccc(NC(=O)c2cccc(S(=O)(=O)N3c4ccccc4CC3C)c2)s1 (stereo not drawn)	TAAR1 antagonist 63 | OX1R Ca confirm inactive | CHO Ca triplic 25
COc1ccc(C(=O)Oc2cc(N)n(S(=O)(=O)c3ccccc3)n2)cc1	none
Cc1cc(C)nc(Nc2n[nH]c(-c3ccccc3Cl)n2)n1	none
COc1ccc(S(=O)(=O)Nc2ccc(S(=O)(=O)N3CCCCC3)cc2)cc1	none | OX1R Ca confirm inactive | CHO Ca triplic inactive
COc1ccc(OCC(O)CNS(=O)(=O)c2ccc(NC(C)=O)cc2)cc1 (stereo not drawn)	none
COC(=O)c1sccc1NC(=O)c1cc(-c2cc(C)ccc2C)nc2ccccc12	none
COc1ccc(NS(=O)(=O)c2ccc3c(c2)NC(=O)C(C)S3)cc1 (stereo not drawn)	none
CCN(C(=O)COC(=O)/C=C/c1cccc([N+](=O)[O-])c1)c1c(N)n(Cc2ccccc2)c(=O)[nH]c1=O	none
COc1ccc(Br)cc1C(=O)NC(=S)Nc1c(C)n(C)n(-c2ccccc2)c1=O	none
Cc1cc2cc(CNC(=O)C3CCCC3)ccc2n1C	none
C=C(C)COc1ccc2c(C)c(CC(=O)OC)c(=O)oc2c1C	none (no result: TAAR1 antagonist, TAAR1 agonist) | OX1R Ca confirm inactive | CHO Ca triplic inactive
COc1ccc([C@@H]2CC=C(C(=O)O)[C@H](c3ccccc3)N2S(=O)(=O)c2ccc(C)cc2)cc1OC	none
Cc1ccc(S(=O)(=O)NNC(=O)c2ccc(NC(=O)C3CC3)cc2)cc1	none (no result: CHO parental Ca, OX1R antag-1, OX1R antag-2)

Screening data: PubChem BioAssay, several laboratories
